Structures are written as SMILES.

Drawing on ChEMBL document CHEMBL3526029, “Disposition and metabolism of GSK2251052 in humans: a novel boron-containing antibiotic” (Drug Metab Dispos, 2013), this text covers dose excreted and Tmax for 1 compound.

Data set [1] is described as follows: Drug recovery in healthy human feces at 1500 mg, iv infusion for 1 hr as single dose after 24 hrs. The class given is ADME, organism-based. The conditions noted are these: read-out: Drug recovery.
The test system of the next data set is Plasma. Briefly: Tmax in healthy human plasma assessed as radioactivity at 1500 mg, iv infusion for 1 hr as single dose. The conditions noted are these: in vivo. The class given is ADME, organism-based. In short, it runs like this: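 Healthy men got a single 1500 mg [14C] dose by 1 h i.v. infusion. K2EDTA blood was sampled up to 336 h. Radioactivity in blood and plasma was measured by LSC, with AMS for plasma below LLQ. Parent and M3 were measured by LC/MS/MS (5–10,000 ng/ml range). Noncompartmental analysis used actual times, with t1/2 = ln2/λz and Tmax observed directly, timed from infusion start.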

By Tmax is commonly meant the time from dosing to the highest level. For `Cl.N[14CH2][C@H]1OB(O)c2c(OCCCO)cccc21`, the dose excreted at 24 h in data set [1] is 0.1%. Also, in the data set with Plasma, the Tmax was found to be 55 min.
